Assay results reported in ChEMBL document CHEMBL4020838, “The Discovery of ( S)-1-(6-(3-((4-(1-(Cyclopropanecarbonyl)piperidin-4-yl)-2-methylphenyl)amino)-2,3-dihydro-1 H-inden-4-yl)pyridin-2-yl)-5-methyl-1 H-pyrazole-4-carboxylic Acid, a Soluble Guanylate Cyclase Activator Specifically Designed for Topical Ocular Delivery as a Therapy for Glaucoma” (J Med Chem, 2018).
Calls of active or inactive are those of the source. The calls are words filed in the database; no cut-off is given here.

How the values were obtained:
Cynomolgus monkey [1] = test: Reduction of intraocular pressure in laser-induced ocular hypertensive cynomolgus monkey at 300 ug administered as single topical dose; assay type: functional; settings: Macaca fascicularis
Procedure, shortened: (§1)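 Cynomolgus monkeys with laser-induced elevated IOP received a single topical ocular dose of 300 μg in a 30 μL drop. IOP and ocular signs were observed after dosing.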

Homo sapiens [2] = species: Homo sapiens; test: Activation of soluble guanylate cyclase in human GTM3 cells assessed as increase in cGMP production after 30 mins by fluorescence assay relative to 1-{6-[5-chloro-2-({4-[trans-4-(trifluoromethyl)cyclohexyl]-benzyl}oxy)phenyl)pyridin-2-yl)-5-(trifluoromethyl)-1H-pyrazole-4-carboxylic acid; assay type: cell-based
Procedure, shortened: (§2)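 Immortalized glaucomatous trabecular meshwork (GTM-3) cells expressing endogenous levels of sGC were used. cGMP was read across a dose range. EC50 and Emax were derived from the dose-response curve.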

[3] = Activation of soluble guanylate cyclase in human GTM3 cells assessed as increase in cGMP production after 30 mins by fluorescence assay; assay type: cell-based; settings: Homo sapiens, GTM3, 0.5 h; procedure, shortened: as §2
Oryctolagus cuniculus [4] = test: Toxicity in New Zealand albino rabbit eye up to 300 ug administered as single topical dose measured up to 24 hrs post dose; settings: in vivo, topical_or_ocular
Homo sapiens [5] = species: Homo sapiens; test: Activation of HUVEC-derived soluble guanylate cyclase expressed in CHOK1 cells assessed as increase in cGMP production after 1 hr by HTRF assay relative to 1-{6-[5-chloro-2-({4-[trans-4-(trifluoromethyl)cyclohexyl]-benzyl}oxy)phenyl)pyridin-2-yl)-5-(trifluoromethyl)-1H-pyrazole-4-carboxylic acid; assay type: cell-based
Procedure, shortened: (§3)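 High-throughput assay in Chinese hamster ovary cells expressing sGC. cGMP was measured across a dose range. EC50 and Emax (maximal cGMP produced) were taken from the dose-response curve.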

[6] = Activation of HUVEC-derived soluble guanylate cyclase expressed in CHOK1 cells assessed as increase in cGMP production after 1 hr by HTRF assay; assay type: cell-based; settings: CHO-K1, 1 h; procedure, shortened: as §3
Cynomolgus monkey [7] = test: Toxicity in laser-induced ocular hypertensive cynomolgus monkey assessed as ocular irritation at 300 ug administered as single topical dose; set-up: species or system Macaca fascicularis; settings: in vivo, topical_or_ocular; procedure, shortened: as §1
Oryctolagus cuniculus [8] = test: Toxicity in New Zealand albino rabbit assessed as ocular discharge at 300 ug administered as single topical dose measured up to 24 hrs post dose; settings: in vivo, topical_or_ocular
Cynomolgus monkey [9] = test: Reduction of intraocular pressure in laser-induced ocular hypertensive cynomolgus monkey at 100 ug administered as single topical dose measured at 24 hrs post dose relative to control; assay type: functional, Macaca fascicularis; set-up: scale not given: the % may be the effect or the level left
Procedure, shortened: (§4)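 Cynomolgus monkeys with laser-induced elevated IOP received one 30 μL topical ocular drop containing 100 μg of compound, formulated as a suspension. Percent IOP reduction was recorded at 6 h and at 24 h after dosing.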

Cynomolgus monkey [10] = test: Toxicity in laser-induced ocular hypertensive cynomolgus monkey assessed as ocular discharge at 300 ug administered as single topical dose; set-up: species or system Macaca fascicularis; settings: in vivo, topical_or_ocular; procedure, shortened: as §1
Cynomolgus monkey [11] = test: Reduction of intraocular pressure in laser-induced ocular hypertensive cynomolgus monkey at 100 ug administered as single topical dose measured at 6 hr post dose relative to control; assay type: functional, Macaca fascicularis; set-up: scale not given: the % may be the effect or the level left; procedure, shortened: as §4
Cynomolgus monkey [12] = test: Toxicity in laser-induced ocular hypertensive cynomolgus monkey assessed as conjunctival hyperemia at 300 ug administered as single topical dose; set-up: species or system Macaca fascicularis; settings: in vivo, topical_or_ocular; procedure, shortened: as §1
Oryctolagus cuniculus [13] = test: Toxicity in New Zealand albino rabbit assessed as conjunctival hyperemia at 300 ug administered as single topical dose measured up to 24 hrs post dose; settings: in vivo, topical_or_ocular

EC50 [3] [nM]	EC50 [6] [nM]	Compound	Activity (Cynomolgus monkey [1])	Emax (Homo sapiens [2]) [%]	Activity (Oryctolagus cuniculus [4])	Emax (Homo sapiens [5]) [%]	Activity (Cynomolgus monkey [7])	Activity (Oryctolagus cuniculus [8])	Activity (Cynomolgus monkey [9]) [%]	Activity (Cynomolgus monkey [10])	Activity (Cynomolgus monkey [11]) [%]	Activity (Cynomolgus monkey [12])	Activity (Oryctolagus cuniculus [13])
12	1	CCc1c(C)sc(-c2cccc(-n3ncc(C(=O)O)c3C(F)(F)F)n2)c1COc1ccc(C2CCN(C(=O)C3CC3)CC2)cc1C	Active	93	Non-Toxic	101	Toxic	–	–	–	–	–	–
370	5.5	CCC(=O)N1CCC(c2ccc(OCc3ccsc3-c3cccc(-n4ncc(C(=O)O)c4C(F)(F)F)n3)c(C)c2)CC1	–	97	–	100	–	Toxic	10	Toxic	17	Toxic	Toxic
